# Reference: ChEMBL document CHEMBL1926567, “Triterpenoids as inhibitors of erythrocytic and liver stages of Plasmodium infections” (Bioorg Med Chem, 2011)
# Active and inactive are the calls of the source. The calls are words filed in the database; no cut-off is given here.
# What was measured:
# Hepatocyte = assay: Cytotoxicity against mouse primary hepatocytes at 15 uM after 24 hrs by alamar blue fluorescence assay; format: cell-based
# Summary of the method: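 Mouse primary hepatocytes incubated with compounds for 24 h, then with AlamarBlue-containing medium for 1 h before fluorescence reading. Signal normalized to cells treated with 500 μM H2O2 as positive control and compared with a DMSO control at the amount present in the highest drug concentration.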
# MCF7 = assay: Cytotoxicity against human MCF7 cells after 24 hrs by MTT assay; format: cell-based; details: MCF7, 24 h
# Summary of the method: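 MCF-7 cells grown in RPMI 1640 with 10% heat-inactivated horse serum and 2 mM L-glutamine at 37 °C, 5% CO2. 2×10^4 cells/well exposed to increasing compound concentrations for 24 h. MTT added for 4 h, then 10% SDS overnight; OD at 550 nm (reference 630 nm). Percent growth inhibition calculated relative to cell and medium controls; IC50 given as mean ± SD of three experiments.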
# [1] = Selectivity index, ratio of IC50 for human MCF7 cells to IC50 for chloroquine-sensitive Plasmodium falciparum 3D7; format: toxicity, cell-based; details: read-out: Ratio IC50
# Summary of the method: (§1)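 MCF-7 cells were grown in RPMI 1640 with 10% heat-inactivated horse serum and 2 mM L-glutamine. Cells (2×10^4 per well) were exposed to increasing compound concentrations for 24 h at 37 °C, then given MTT for 4 h and SDS overnight; OD read at 550 nm (ref 630 nm). Growth-inhibition IC50 from three experiments.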
# Huh-7 = assay: Cytotoxicity against human HuH7 cells at 15 uM by alamar blue fluorescence assay; format: cell-based; details: huh-7, 15 µM
# Summary of the method: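 Huh-7 cells cultured in RPMI 1640 with 10% FCS and 10 mM HEPES pH 7 at 37 °C, 5% CO2. Cells seeded the day before, exposed to compounds (1, 5, 15 uM) and infected in parallel with the liver-stage assay. Viability read as AlamarBlue fluorescence (cell confluency), compared with DMSO controls; three independent measurements.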
# [2] = Selectivity index, ratio of IC50 for human MCF7 cells to IC50 for chloroquine-resistant Plasmodium falciparum Dd2; format: toxicity, cell-based; details: read-out: Ratio IC50; summary of the method: as §1
# Plasmodium falciparum [3] = assay: Antimalarial activity against chloroquine-resistant Plasmodium falciparum Dd2 infected in erythrocytes after 48 hrs by SYBR green 1-based fluorescence assay; format: functional, organism-based; details: Dd2, 48 h
# Summary of the method: (§2)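 P. falciparum (3D7 or Dd2) grown in fresh human erythrocytes in RPMI 1640 with 25 mM HEPES, 6.8 mM hypoxanthine and 10% AlbuMAX II, at 37 °C under 5% O2, 3–5% CO2 and N2. Ring-stage cultures at 1% parasitaemia and 2% haematocrit were exposed in duplicate to 0.156–100 µg/mL (from DMSO stocks) for 48 h at 37 °C. SYBR Green I lysis buffer was then added for 1 h in the dark; fluorescence read at ex 485/em 535 nm. IC50 is the mean of three independent experiments.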
# Plasmodium berghei [4] = assay: Antimalarial activity against transgenic Plasmodium berghei expressing PbGFP-Luc-con infected in human HuH7 cells assessed as reduction of parasite motility at 15 uM by luciferase based assay; format: functional, organism-based; details: Huh-7
# Plasmodium falciparum [5] = assay: Antimalarial activity against chloroquine-sensitive Plasmodium falciparum 3D7 infected in erythrocytes after 48 hrs by SYBR green 1-based fluorescence assay; format: functional, organism-based; details: 3D7, 48 h; summary of the method: as §2
# Plasmodium berghei [6] = assay: Antimalarial activity against transgenic Plasmodium berghei expressing PbGFP-Luc-con infected in human HuH7 cells assessed as reduction of parasite invasion at 15 uM by luciferase based assay; format: functional, organism-based; details: Huh-7
# Plasmodium berghei [7] = assay: Antimalarial activity against liver stage of transgenic Plasmodium berghei expressing PbGFP-Luc-con infected in human HuH7 cells at 1 to 15 uM after 48 hrs by bioluminescence method; format: functional, organism-based; details: Huh-7
# Summary of the method: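 Huh-7 human hepatoma cells (12×10^3/well) seeded the day before; compounds at 1, 5 and 15 uM added 1 h before sporozoites of luciferase-expressing P. berghei PbGFP-Luc_con, freshly dissected from infected female Anopheles stephensi salivary glands. Plates centrifuged 1700g for 5 min after sporozoite addition. Luminescence read 48 h post-infection versus DMSO controls. Primaquine positive control; three independent measurements.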
# Plasmodium berghei [8] = assay: Antimalarial activity against transgenic Plasmodium berghei expressing PbGFP-Luc-con infected in human HuH7 cells assessed as reduction of intracellular liver stage development at 15 uM by luciferase based assay; format: functional, organism-based; details: Huh-7
# Plasmodium falciparum [9] = assay: Ratio of balsaminol-F IC50 to compound IC50 for chloroquine-sensitive Plasmodium falciparum 3D7; format: functional
# Plasmodium falciparum [10] = assay: Ratio of balsaminol-F IC50 to compound IC50 for chloroquine-resistant Plasmodium falciparum Dd2; format: functional
Structure (SMILES),Activity (Hepatocyte),IC50 (MCF7),selectivity ratio [1],Activity (Huh-7),selectivity ratio [2],IC50 (Plasmodium falciparum [3]),Activity (Plasmodium berghei [4]),IC50 (Plasmodium falciparum [5]),Activity (Plasmodium berghei [6]),Activity (Plasmodium berghei [7]),Activity (Plasmodium berghei [8]),Ratio IC50 (Plasmodium falciparum [9]),Ratio IC50 (Plasmodium falciparum [10])
CC(C)=C[C@H](O)C[C@@H](C)[C@H]1CC[C@@]2(C)[C@@H]3[C@@H](O[C@@H]4O[C@H](CO)[C@@H](O)[C@@H](O)[C@H]4O)C=C4[C@@H](CC[C@H](O)C4(C)C)[C@]3(C)CC[C@]12C (relative stereo) [BALSAMINOSIDE B],Toxic,14.2 µM,4.8,Toxic,2.3,6.3 µM,inactive,2.9 µM,inactive,Active,Active,–,–
CC(C)=C[C@H](O)C[C@@H](C)[C@H]1CC[C@@]2(C)[C@@H]3[C@@H](O[C@@H]4O[C@H](CO)[C@@H](O)[C@H](O)[C@H]4O)C=C4[C@@H](CC[C@H](O)C4(C)C)[C@]3(C)CC[C@]12C [BALSAMINOSIDE C],–,23.9 µM,7,–,3.3,7.2 µM,–,3.4 µM,–,Active,–,–,–
CC(C)=C[C@@H](C[C@@H](C)[C@H]1CC[C@@]2(C)[C@@H]3[C@@H](OC(=O)c4ccccc4)C=C4[C@@H](CC[C@H](OC(=O)c5ccccc5)C4(C)C)[C@]3(C)CC[C@]12C)OC(=O)c1ccccc1 [TRIBENZOYLBALSAMINOL F],–,> 133 µM,> 2.3,–,> 2,68.4 µM,–,57.3 µM,–,Active,–,–,–
CO[C@H]1C=C2[C@@H](CC[C@H](O)C2(C)C)[C@]2(C)CC[C@]3(C)[C@@H]([C@H](C)CC(C=C(C)C)O[C@@H]4O[C@H](CO)[C@@H](O)[C@H](O)[C@H]4O)CC[C@@]3(C)[C@H]12 (some centres not stated) [KUGUAGLYCOSIDE A],–,13.5 µM,3.5,–,2.9,4.7 µM,–,3.9 µM,–,–,–,–,–
CC(C)=C[C@H](O)C[C@@H](C)[C@H]1CC[C@@]2(C)[C@@H]3[C@@H](O)C=C4[C@@H](CC[C@H](O)C4(C)C)[C@]3(C)CC[C@]12C (relative stereo) [BALSAMINOL F],Toxic,27.3 µM,1.5,Toxic,1.4,20 µM,inactive,18 µM,inactive,Active,Active,–,–
CC(=O)O[C@H]1C=C2[C@@H](CC[C@H](OC(C)=O)C2(C)C)[C@]2(C)CC[C@]3(C)[C@@H]([C@H](C)C[C@H](C=C(C)C)OC(C)=O)CC[C@@]3(C)[C@H]12 [TRIACETYLBALSAMINOL F],Non-toxic,> 133 µM,> 162,Non-toxic,> 343,0.4 µM,inactive,0.8 µM,inactive,Active,Active,22.5,50
